Like-named read-outs stand apart in the source and are kept apart here. Marks after values point to notes of the source that are not given here.

The source of these data is publication PMC9988221 (Journal of Clinical Psychopharmacology, 2023).

Series [1] is classed as in vivo, human. The following applies: for Cmax, gMean / AUC(0-t) / AUC(0-inf) / half-life / Cmax / AUC0–tz, gMean: plasma; for AUC(0-t) / AUC(0-inf) / half-life / Cmax: male, human; for AUC(0-t): AUC0–tz; for AUC(0-inf): AUC0–∞; for AUC0–tz, Adjusted gMean Ratio (90% CI) / Cmax, Adjusted gMean Ratio (90% CI): probe drug + steady-state BI 425809 25 mg vs probe drug only.
Another series concerns the target P-gp (Homo sapiens, UniProt P08183). The format is in vitro ADME. The following applies: Caco-2 cell monolayer; zosuquidar 1 μM, BI 425809 1-100 μM. An outline of the steps:
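Bidirectional Caco-2 monolayer transport in HBSS with 15 mM HEPES, pH 7.4, after 30 min equilibration. [³H]digoxin (1 μM) went in the donor side, and test compound (1–100 μM) or zosuquidar (1 μM) on both sides. After 30 min preincubation, sampling ran to 90 min and was read by scintillation counting. Papp gave the B-to-A/A-to-B efflux ratio, and IC50 with slope factor came from nonlinear regression of efflux ratio against inhibitor concentration.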

[2] abbreviates: +BI 425809 25 mg at steady state.
Setting [3] is: Probe Drug + BI 425809 25 mg once daily at steady state, healthy males.
Where [4] appears, read: arithmetic mean (SD), +BI 425809 25 mg at steady state.
The mark [5] stands for this setting: gMean, Probe Drug + BI 425809 25 mg once daily at steady state, healthy males.
The mark [6] stands for this setting: gMean, Probe Drug Only, healthy males.
Setting [7] is: probe drug alone (cocktail or digoxin alone).

Sequence of P-gp (P08183 whole entry): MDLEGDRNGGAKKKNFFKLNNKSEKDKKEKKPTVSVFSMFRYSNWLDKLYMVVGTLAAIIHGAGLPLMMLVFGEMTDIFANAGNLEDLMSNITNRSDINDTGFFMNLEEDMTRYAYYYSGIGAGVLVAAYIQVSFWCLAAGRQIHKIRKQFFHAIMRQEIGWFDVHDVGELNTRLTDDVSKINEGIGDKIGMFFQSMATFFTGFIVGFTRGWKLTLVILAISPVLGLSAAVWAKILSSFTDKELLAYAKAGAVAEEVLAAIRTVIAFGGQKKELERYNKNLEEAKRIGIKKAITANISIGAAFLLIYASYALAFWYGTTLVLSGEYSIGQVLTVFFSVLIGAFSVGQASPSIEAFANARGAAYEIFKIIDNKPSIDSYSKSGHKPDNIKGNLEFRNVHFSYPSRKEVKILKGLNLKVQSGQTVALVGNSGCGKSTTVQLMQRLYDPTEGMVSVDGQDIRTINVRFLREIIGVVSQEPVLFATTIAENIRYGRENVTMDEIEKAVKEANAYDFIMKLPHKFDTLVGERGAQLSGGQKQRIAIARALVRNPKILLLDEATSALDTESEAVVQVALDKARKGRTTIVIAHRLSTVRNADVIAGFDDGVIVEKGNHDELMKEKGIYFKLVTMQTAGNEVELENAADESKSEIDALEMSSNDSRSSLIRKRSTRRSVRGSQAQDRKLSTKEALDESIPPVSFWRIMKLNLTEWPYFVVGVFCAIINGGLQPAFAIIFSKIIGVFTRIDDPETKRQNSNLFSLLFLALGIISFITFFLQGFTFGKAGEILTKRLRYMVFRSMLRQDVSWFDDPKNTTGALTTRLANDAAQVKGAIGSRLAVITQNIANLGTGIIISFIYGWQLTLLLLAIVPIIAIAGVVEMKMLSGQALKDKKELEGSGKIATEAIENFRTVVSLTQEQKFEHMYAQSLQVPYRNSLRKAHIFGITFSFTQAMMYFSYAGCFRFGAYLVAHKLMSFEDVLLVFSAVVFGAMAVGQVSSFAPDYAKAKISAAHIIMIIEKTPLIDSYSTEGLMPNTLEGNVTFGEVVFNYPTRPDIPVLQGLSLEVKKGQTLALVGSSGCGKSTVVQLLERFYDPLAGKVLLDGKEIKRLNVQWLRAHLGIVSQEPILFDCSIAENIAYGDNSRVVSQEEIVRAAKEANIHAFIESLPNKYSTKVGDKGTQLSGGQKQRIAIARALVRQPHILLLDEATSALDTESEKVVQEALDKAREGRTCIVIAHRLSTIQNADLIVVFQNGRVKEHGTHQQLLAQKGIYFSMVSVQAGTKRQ

For `C[C@H]1O[C@@H](O[C@H]2[C@@H](O)C[C@H](O[C@H]3[C@@H](O)C[C@H](O[C@H]4CC[C@@]5(C)[C@H](CC[C@@H]6[C@@H]5C[C@@H](O)[C@]5(C)[C@@H](C7=CC(=O)OC7)CC[C@]65O)C4)O[C@@H]3C)O[C@@H]2C)C[C@H](O)[C@@H]1O` [Digoxin, digoxin], the “Cmax, arithmetic mean (SD)” value in series [1] (setting [2]) and in series [1] (setting [7]) was 1.1 (0.3) ng/mL in each case. Also, the “Cmax, gMean” value came out at 1.1 ng/mL in series [1] (setting [3]) and 1.1 ng/mL in series [1] (Probe Drug Only, healthy males). In addition, the values for the AUC(0-t) in series [1] (setting [4]), in series [1] (setting [5]) and in series [1] (setting [6]) were 10 ng·h/mL, 9.5 ng·h/mL and 9.7 ng·h/mL, respectively. Moreover, the AUC(0-inf) in series [1] (setting [4]) stood at 20.1 ng·h/mL. Moreover, in series [1] (t1/2, arithmetic mean (SD), +BI 425809 25 mg at steady state), the half-life is 54.2 h. Further, in series [1] (presence vs absence of steady-state BI 425809), the “adjusted gMean ratios for AUC0–tz and Cmax (in words)” value is listed as “within ±4% of 100%”. Besides, the “AUC0–tz, Adjusted gMean Ratio (90% CI)” value in series [1] is 97.9 (86.6–110.6) %. For the same molecule, in series [1], the “Cmax, Adjusted gMean Ratio (90% CI)” value was 100.6 (86.9–116.5) %.
For `Cc1ncc2n1-c1ccc(Cl)cc1C(c1ccccc1F)=NC2` [Midazolam, midazolam], the “decrease of the adjusted gMean ratio” value in series [1] (BI 425809 25 mg once daily) is on record as 29.4%. Moreover, in series [1] (setting [4]), the area under the curve AUC(0-t) stood at 16.7 ng·h/mL, the total exposure AUC(0-inf) is 17.4 ng·h/mL and the concentration peaked (Cmax) at 6.9 ng/mL. Moreover, in series [1] (setting [5]), the AUC(0-t) worked out at 16.6 ng·h/mL and the Cmax stood at 6.6 ng/mL. In series [1] (setting [6]), this molecule registered an AUC(0-t) of 23.5 ng·h/mL and a peak concentration (Cmax) of 8.5 ng/mL. In series [1] (t1/2, gMean (geometric coefficient of variation), on a background of steady-state BI 425809), the half-life was 2.8 h. Moreover, the “t1/2, gMean (geometric coefficient of variation)” value in series [1] (midazolam alone) is 3.3 [22.8] hours. In series [1], the “AUC0–tz, Adjusted gMean Ratio (90% CI)” value is reported as 70.6 (63.9–78.1) % and the “Cmax, Adjusted gMean Ratio (90% CI)” value is 77.6 (67.3–89.4) %. In series [1] (listed as midazolam), the “AUC0–tz, Adjusted gMean Ratio (90% CI)” value turned out to be 70.6% and the “Cmax, Adjusted gMean Ratio (90% CI)” value is reported as 77.6%. Moreover, the “Cmax, arithmetic mean (SD)” value in series [1] (setting [7]) is on record as 9.03 (3.3)* ng/mL.
On to `COc1ccc2[nH]c([S+]([O-])Cc3ncc(C)c(OC)c3C)nc2c1` (centres unmarked) [Omeprazole, omeprazole], for which the “AUC0–tz, arithmetic mean (SD)” value in series [1] (setting [2]) is reported as 604.0 (733.0) ng⋅h/mL. In addition, the exposure AUC(0-t) in series [1] (setting [5]) amounted to 430 ng·h/mL; in series [1] (setting [6]), 483 ng·h/mL. In series [1] (setting [4]), this molecule came in with an AUC(0-inf) of 609 ng·h/mL. The Cmax in series [1] (setting [4]) was determined as 257 ng/mL; in series [1] (setting [5]) it was 225 ng/mL; in series [1] (setting [6]) it was 220 ng/mL.
Take `CC(=O)C[C@H](c1ccccc1)c1c(O)c2ccccc2oc1=O` [R-warfarin]: in series [1] (setting [2]), the “AUC0–tz, arithmetic mean (SD)” value is 23,000.0 (5360.0) ng⋅h/mL and the “AUC0–∞, arithmetic mean (SD)” value was 27,500.0 (7200.0) ng⋅h/mL. In series [1] (setting [3]), the “AUC0–tz, gMean” value is recorded as 22,457.1 ng⋅h/mL and the “Cmax, gMean” value amounted to 541.8 ng/mL. In series [1] (Probe Drug Only, healthy males), the “AUC0–tz, gMean” value is reported as 22,615.1 ng⋅h/mL and the “Cmax, gMean” value was determined as 525.0 ng/mL. Also, in series [1] (setting [7]), the “AUC0–tz, arithmetic mean (SD)” value is on record as 23,000.0 (4860.0) ng⋅h/mL and the “AUC0–∞, arithmetic mean (SD)” value was 27,900.0 (6680.0) ng⋅h/mL.
Regarding `CC(=O)C[C@@H](c1ccccc1)c1c(O)c2ccccc2oc1=O` [S-warfarin], in series [1] (setting [2]), the “AUC0–tz, arithmetic mean (SD)” value is 15,600.0 (3590.0) ng⋅h/mL and the “AUC0–∞, arithmetic mean (SD)” value is given as 17,000.0 (3880.0) ng⋅h/mL. In series [1] (setting [3]), the “AUC0–tz, gMean” value is reported as 15,205.1 ng⋅h/mL and the “Cmax, gMean” value stood at 553.7 ng/mL. Also, the “AUC0–tz, gMean” value in series [1] (Probe Drug Only, healthy males) is recorded as 15,107.9 ng⋅h/mL. In series [1] (setting [7]), the “AUC0–tz, arithmetic mean (SD)” value is given as 15,400.0 (3480.0) ng⋅h/mL and the “AUC0–∞, arithmetic mean (SD)” value was 16,900.0 (3870.0) ng⋅h/mL.
Turning to `O[C@@H](COc1cccc2ncccc12)CN1CCN([C@@H]2c3ccccc3[C@@H]3[C@H](c4ccccc42)C3(F)F)CC1` [zosuquidar], at P-gp, the “effect on P-gp-mediated transcellular transport of digoxin (in words)” value is “inhibited”.
